# Experimental data published in ChEMBL document CHEMBL1146234, “Synthesis and biological evaluation of N-pyrazolyl-N'-alkyl/benzyl/phenylureas: a new class of potent inhibitors of interleukin 8-induced neutrophil chemotaxis” (J Med Chem, 2007).
# Activity calls are given as the source filed them. No cut-off for these calls is given here.
# Key:
# Homo sapiens [1] = species on record: Homo sapiens; assay: Inhibition of pyk2 50Kda region in human neutrophils assessed as reduction of IL8 stimulated tyrosin phosphorylation at 0.01 uM after 30 mins
# Outline: (§1)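 Neutrophils (2.5 × 10⁷ cells/mL) were treated with 10⁻³ M diisopropylfluorophosphate for 30 min at room temperature. They were then incubated 30 min ± compound and stimulated with 10⁻⁷ M IL8 for 0.5 min. Samples were boiled in SDS buffer and run on 7.5-20% SDS-PAGE, then blotted to nitrocellulose. Blots were probed overnight at 4 °C with anti-phosphotyrosine mAb 4G10 and detected by ECL. Ponceau S staining confirmed equal loading.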
# Homo sapiens [2] = species on record: Homo sapiens; assay: Inhibition of pyk2 60-70Kda region in human neutrophils assessed as reduction of IL8 stimulated tyrosin phosphorylation at 0.01 uM after 30 mins; outline: as §1
# Neutrophil = assay: Reduction of IL8-stimulated F-actin polymerization in human neutrophils; type: functional; parameters: scale not given: the % may be the effect or the level left
# Outline: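 Donor neutrophils were incubated ± compound, washed three times, then stimulated 30 min with medium or 100 nM IL8. Cytospins were stained with Alexa Fluor 488-phalloidin and examined by fluorescence microscopy. Mean fluorescence density came from linear per-cell measurement across ≥5 random fields per slide, in duplicate, ≥3 experiments. Values were given as area percentage, mean ± SD.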
# [3] = molecular target: RAC-alpha serine/threonine-protein kinase (Homo sapiens) (UniProt P31749); assay: Inhibition of IL8-induced Akt phosphorylation in human neutrophils at 0.01 uM
# Outline: (§2)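 Purified human neutrophils (1 × 10⁷ cells/mL) were pretreated 30 min with compound, then exposed to 10 nM IL8 or none for 5 min at 37 °C. Cells were lysed in NP40 buffer, and protein was quantified by BCA. Then […] protein per lane was run on 12% SDS-PAGE, blotted to nitrocellulose, and probed overnight at 4 °C with anti-phospho-Akt mAb. Detection was by ECL.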
# [4] = molecular target: T1, C-X-C chemokine receptor type 1 (Homo sapiens) (UniProt P25024); assay: Binding affinity to CXCR1
# T1 sequence (whole entry): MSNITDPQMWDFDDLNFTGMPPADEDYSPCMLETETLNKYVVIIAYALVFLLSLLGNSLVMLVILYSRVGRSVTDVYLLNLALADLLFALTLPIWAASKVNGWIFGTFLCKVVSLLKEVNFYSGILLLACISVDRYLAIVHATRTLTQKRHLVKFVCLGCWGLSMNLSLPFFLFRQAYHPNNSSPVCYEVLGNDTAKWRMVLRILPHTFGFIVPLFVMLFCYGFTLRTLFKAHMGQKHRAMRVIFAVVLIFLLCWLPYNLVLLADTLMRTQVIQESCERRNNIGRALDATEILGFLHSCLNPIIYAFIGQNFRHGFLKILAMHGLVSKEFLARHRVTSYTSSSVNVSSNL
# [5] = molecular target: T2, Tyrosine-protein kinase ZAP-70 (Homo sapiens) (UniProt P43403); assay: Binding affinity to Zap70
# T2 sequence (whole entry): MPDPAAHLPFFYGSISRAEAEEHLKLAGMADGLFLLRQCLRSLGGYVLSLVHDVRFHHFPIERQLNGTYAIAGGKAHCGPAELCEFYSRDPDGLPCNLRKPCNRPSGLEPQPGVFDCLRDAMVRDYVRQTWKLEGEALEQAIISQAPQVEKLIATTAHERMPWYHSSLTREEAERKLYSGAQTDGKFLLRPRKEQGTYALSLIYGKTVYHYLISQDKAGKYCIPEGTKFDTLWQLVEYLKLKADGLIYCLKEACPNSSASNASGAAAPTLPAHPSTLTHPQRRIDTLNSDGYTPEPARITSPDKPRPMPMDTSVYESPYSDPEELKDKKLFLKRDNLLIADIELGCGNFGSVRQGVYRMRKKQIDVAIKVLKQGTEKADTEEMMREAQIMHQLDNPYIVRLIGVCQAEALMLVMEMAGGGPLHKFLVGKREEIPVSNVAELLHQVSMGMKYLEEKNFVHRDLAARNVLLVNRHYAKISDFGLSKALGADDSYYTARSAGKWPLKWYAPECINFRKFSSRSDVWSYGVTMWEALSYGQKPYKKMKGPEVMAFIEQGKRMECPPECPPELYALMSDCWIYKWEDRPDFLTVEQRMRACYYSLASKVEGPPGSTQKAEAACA
# Homo sapiens [6] = species on record: Homo sapiens; assay: Inhibition of pyk2 60-70Kda region in human neutrophils assessed as reduction of IL8 stimulated tyrosin phosphorylation at 0.06 uM after 30 mins; outline: as §1
# Homo sapiens [7] = species on record: Homo sapiens; assay: Inhibition of pyk2 50Kda region in human neutrophils assessed as reduction of IL8 stimulated tyrosin phosphorylation at 0.06 uM after 30 mins; outline: as §1
# [8] = molecular target: RAC-alpha serine/threonine-protein kinase (Homo sapiens) (UniProt P31749); assay: Inhibition of IL8-induced Akt phosphorylation in human neutrophils at 0.06 uM; outline: as §2
# Homo sapiens [9] = species on record: Homo sapiens; assay: Inhibition of pyk2 50Kda region in human neutrophils assessed as reduction of IL8 stimulated tyrosin phosphorylation at 0.05 uM after 30 mins; outline: as §1
# Homo sapiens [10] = species on record: Homo sapiens; assay: Inhibition of pyk2 60-70Kda region in human neutrophils assessed as reduction of IL8 stimulated tyrosin phosphorylation at 0.05 uM after 30 mins; outline: as §1
# [11] = molecular target: RAC-alpha serine/threonine-protein kinase (Homo sapiens) (UniProt P31749); assay: Inhibition of IL8-induced Akt phosphorylation in human neutrophils at 0.05 uM; outline: as §2
# Chain of RAC-alpha serine/threonine-protein kinase (Homo sapiens) (P31749 whole entry): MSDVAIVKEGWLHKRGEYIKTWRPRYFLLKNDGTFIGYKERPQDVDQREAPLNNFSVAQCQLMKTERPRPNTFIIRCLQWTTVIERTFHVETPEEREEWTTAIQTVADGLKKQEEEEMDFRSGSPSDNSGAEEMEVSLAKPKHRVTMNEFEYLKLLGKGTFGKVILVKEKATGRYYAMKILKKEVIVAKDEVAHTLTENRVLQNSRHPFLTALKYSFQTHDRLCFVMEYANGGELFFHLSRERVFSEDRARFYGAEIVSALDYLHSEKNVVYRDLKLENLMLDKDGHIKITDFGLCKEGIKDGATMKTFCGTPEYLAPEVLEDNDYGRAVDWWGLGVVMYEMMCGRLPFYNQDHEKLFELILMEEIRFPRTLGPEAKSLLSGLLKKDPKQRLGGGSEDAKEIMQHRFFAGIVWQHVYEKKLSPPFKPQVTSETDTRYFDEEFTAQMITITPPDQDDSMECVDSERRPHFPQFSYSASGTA
inhibition (Homo sapiens [1]) [%],inhibition (Homo sapiens [2]) [%],Activity [3],Activity [4],Activity [5],inhibition (Homo sapiens [6]) [%],inhibition (Homo sapiens [7]) [%],Activity [8],inhibition (Homo sapiens [9]) [%],inhibition (Homo sapiens [10]) [%],Activity [11],Structure (SMILES),Activity (Neutrophil) [%]
70,63,inactive,inactive,inactive,,,,,,,CCOC(=O)c1cnn(CC(O)c2ccccc2)c1NC(=O)NCc1ccccc1 (stereo not drawn),69
,,,inactive,inactive,53,20,inactive,,,,CCOC(=O)c1cnn(CC(O)c2ccccc2)c1NC(=O)NC(C)C (stereo not drawn),97
,,,inactive,inactive,,,,71,81,inactive,CCOC(=O)c1cnn(CC(O)c2ccccc2)c1NC(=O)Nc1ccccc1 (stereo not drawn),97
